≈ marks a conversion by molar mass, not a printed value. Calls of active or inactive are those of the source. The calls are words filed in the database; no cut-off is given here.
What was measured:
[1] = Clearance in rat liver microsomes at 0.5 uM measured up to 45 mins in presence of NADPH by HPLC-MS/MS analysis; format: ADME, Microsome
[2] = Lipophilicity, LogD of compound by reverse phase HPLC analysis
[3] = Clearance in mouse liver microsomes at 0.5 uM measured up to 45 mins in presence of NADPH by HPLC-MS/MS analysis; format: ADME, Microsome
L929 = experiment: Cytotoxicity against mouse L929 cells assessed as reduction in viability by dual luciferase reporter gene assay; format: ADME, cell-based
Plasmodium falciparum [4] = experiment: Antiplasmodial activity against […] of Plasmodium falciparum NF54 assessed as reduction in female gametocytes activation preincubated for 48 hrs followed by gametocytes activation and measured after 24 hrs by fluorescence based automated inverted microscopic analysis; format: functional, organism-based
In short: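 NF54 gametocytes were activated by lowered temperature plus ookinete medium with xanthurenic acid and anti-Pfs25-Cy3 antibody (1/2000 final dilution). Cultures were then kept at 26 °C for 24 h in the dark. Activated females were counted by Cy3 anti-Pfs25 fluorescence, with events gated on size, roundness and fluorescence intensity.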

[5] = Permeability of compound by PAMPA
Plasmodium falciparum [6] = experiment: (§1) Antiplasmodial activity against Plasmodium falciparum 3D7A erythrocytic stage assessed as reduction in [3H]hypoxanthine incorporation preincubated for 24 hrs followed by [3H]hypoxanthine addition and measured after 24 hrs by microbeta scintillation counting method; format: functional, organism-based
In short: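 Nine threefold serial dilutions from 5 μM top concentration. Incubated 24 h at 37 °C under 5% CO2/5% O2/90% N2, then 0.2 μCi [3H]-hypoxanthine per well for another 24 h. Cells harvested on glass fibre filters and counted. Data normalized to compound-free parasitized RBCs; IC50 fitted.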

[7] = Clearance in human liver microsomes at 0.5 uM measured up to 45 mins in presence of NADPH by HPLC-MS/MS analysis; format: ADME, Microsome
[8] = Aqueous solubility of compound; conditions: buffer
Plasmodium falciparum [9] = experiment: Antiplasmodial activity against […] of Plasmodium falciparum NF54 assessed as reduction in male gametocytes activation preincubated for 48 hrs followed by gametocytes activation and measured after 24 hrs by fluorescence based automated inverted microscopic analysis; format: functional, organism-based
In short: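 Gametocyte activation was triggered by reduced temperature and ookinete medium containing xanthurenic acid. Male exflagellation centres were detected from a 10-frame video, scoring pixel changes caused by flagellar movement shifting surrounding cells.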

[10] = molecular target: Voltage-gated inwardly rectifying potassium channel KCNH2 (Homo sapiens, UniProt Q12809); experiment: Inhibition of human ERG expressed in CHO cells by Q-patch clamp assay
Sequence of Voltage-gated inwardly rectifying potassium channel KCNH2 (Q12809 whole entry): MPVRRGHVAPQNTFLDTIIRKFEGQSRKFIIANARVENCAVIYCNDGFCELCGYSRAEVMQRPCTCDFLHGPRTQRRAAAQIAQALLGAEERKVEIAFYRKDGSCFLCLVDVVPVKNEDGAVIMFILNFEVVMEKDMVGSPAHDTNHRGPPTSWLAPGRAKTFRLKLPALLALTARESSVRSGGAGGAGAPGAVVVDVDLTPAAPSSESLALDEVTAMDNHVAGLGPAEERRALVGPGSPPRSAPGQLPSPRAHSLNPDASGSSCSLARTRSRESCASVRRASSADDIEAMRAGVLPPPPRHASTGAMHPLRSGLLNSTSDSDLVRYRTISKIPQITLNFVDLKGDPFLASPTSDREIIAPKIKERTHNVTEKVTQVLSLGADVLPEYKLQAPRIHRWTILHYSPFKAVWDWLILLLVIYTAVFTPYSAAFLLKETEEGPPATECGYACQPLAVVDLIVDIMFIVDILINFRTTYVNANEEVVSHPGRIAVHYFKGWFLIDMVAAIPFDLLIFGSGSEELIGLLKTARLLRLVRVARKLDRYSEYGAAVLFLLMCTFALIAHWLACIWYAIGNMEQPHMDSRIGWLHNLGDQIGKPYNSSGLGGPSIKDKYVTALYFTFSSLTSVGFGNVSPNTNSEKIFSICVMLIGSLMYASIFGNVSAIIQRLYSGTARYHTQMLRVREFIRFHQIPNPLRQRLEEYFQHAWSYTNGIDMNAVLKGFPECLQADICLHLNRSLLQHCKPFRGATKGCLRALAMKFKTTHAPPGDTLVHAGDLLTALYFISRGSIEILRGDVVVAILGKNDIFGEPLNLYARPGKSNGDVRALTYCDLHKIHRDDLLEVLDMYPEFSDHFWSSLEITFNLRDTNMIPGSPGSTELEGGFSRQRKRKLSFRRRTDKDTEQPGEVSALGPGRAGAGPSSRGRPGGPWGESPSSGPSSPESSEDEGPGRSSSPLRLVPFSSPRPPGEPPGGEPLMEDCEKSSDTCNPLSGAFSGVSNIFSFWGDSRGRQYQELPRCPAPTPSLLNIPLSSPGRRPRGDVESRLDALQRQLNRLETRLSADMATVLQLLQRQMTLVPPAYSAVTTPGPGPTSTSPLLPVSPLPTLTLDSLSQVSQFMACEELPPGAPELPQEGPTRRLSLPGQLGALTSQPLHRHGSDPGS

Plasmodium falciparum [11] = experiment: Antiplasmodial activity against Plasmodium falciparum 3D7A erythrocytic stage assessed as reduction in [3H]hypoxanthine incorporation preincubated for 24 to 120 hrs followed by subculture in absence of compound and measured after 21 to 28 days by microbeta scintillation counting method; format: functional, organism-based
In short: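 P. falciparum 3D7A cultures were drug-exposed for 120 h, with samples taken every 24 h (24, 48, 72, 96 and 120 h). Viable parasites were quantified by limiting dilution, counting wells with growth after 21 and 28 days by [3H]-hypoxanthine incorporation.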

[12] = molecular target: cGMP-dependent protein kinase (Plasmodium falciparum, UniProt W7JX98); experiment: Inhibition of Plasmodium falciparum full length N-terminal His-tagged PKG expressed in Escherichia coli RosettaTM 2(DE3) pLysS cells using FAM-GRTGRRNSI-NH2 as substrate preincubated for 30 mins followed by ATP addition and measured after 30 mins by microfluidic mobility shift assay
Sequence of cGMP-dependent protein kinase (W7JX98 whole entry): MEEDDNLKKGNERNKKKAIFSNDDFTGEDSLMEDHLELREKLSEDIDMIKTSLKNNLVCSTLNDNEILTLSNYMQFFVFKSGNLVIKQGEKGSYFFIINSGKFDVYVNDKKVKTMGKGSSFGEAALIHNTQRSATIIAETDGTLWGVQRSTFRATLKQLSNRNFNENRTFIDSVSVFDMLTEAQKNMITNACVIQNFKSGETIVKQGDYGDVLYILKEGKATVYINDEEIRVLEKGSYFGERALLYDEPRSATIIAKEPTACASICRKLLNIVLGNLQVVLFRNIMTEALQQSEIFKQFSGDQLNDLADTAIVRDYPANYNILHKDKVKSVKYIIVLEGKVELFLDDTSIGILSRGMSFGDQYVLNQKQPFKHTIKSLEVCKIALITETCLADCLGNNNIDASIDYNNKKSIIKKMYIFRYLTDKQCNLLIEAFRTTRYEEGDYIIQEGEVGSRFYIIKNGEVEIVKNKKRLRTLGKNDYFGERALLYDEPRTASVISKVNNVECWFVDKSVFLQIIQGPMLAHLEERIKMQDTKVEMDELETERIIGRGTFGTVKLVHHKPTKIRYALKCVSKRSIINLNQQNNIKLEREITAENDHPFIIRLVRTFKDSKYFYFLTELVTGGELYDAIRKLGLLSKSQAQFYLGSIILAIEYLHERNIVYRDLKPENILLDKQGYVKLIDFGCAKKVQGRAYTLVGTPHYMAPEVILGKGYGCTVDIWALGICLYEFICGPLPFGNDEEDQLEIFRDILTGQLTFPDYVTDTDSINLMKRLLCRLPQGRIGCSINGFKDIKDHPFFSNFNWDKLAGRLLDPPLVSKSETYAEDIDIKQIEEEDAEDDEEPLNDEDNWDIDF

Plasmodium falciparum [13] = experiment: as §1, with “3D7A harboring with PKG T618Q mutant asexual” for “3D7A”, “for 72” for “for 24”; format: functional, organism-based
Plasmodium falciparum [14] = experiment: as §1, with “3D7A harboring with PKG T618Q mutant asexual” for “3D7A”, “for 48” for “for 24”; format: functional, organism-based
Plasmodium falciparum [15] = experiment: Antiplasmodial activity against Plasmodium falciparum 3D7A asexual erythrocytic stage assessed as reduction in [3H]hypoxanthine incorporation preincubated for 48 hrs followed by [3H]hypoxanthine addition and measured after 24 hrs by microbeta scintillation counting method; format: functional, organism-based
Plasmodium falciparum [16] = experiment: Antiplasmodial activity against Plasmodium falciparum 3D7A asexual erythrocytic stage assessed as reduction in [3H]hypoxanthine incorporation preincubated for 72 hrs followed by [3H]hypoxanthine addition and measured after 24 hrs by microbeta scintillation counting method; format: functional, organism-based

Structure (SMILES) | CLH [1] | chromatographic logD [2] | CLH [3] | EC50 (L929) | EC50 (Plasmodium falciparum [4]) | Papp [5] | EC50 (Plasmodium falciparum [6]) | CLH [7] | solubility [8] | EC50 (Plasmodium falciparum [9]) | IC50 [10] | Activity (Plasmodium falciparum [11]) | IC50 [12] | EC50 (Plasmodium falciparum [13]) | EC50 (Plasmodium falciparum [14]) | EC50 (Plasmodium falciparum [15]) | EC50 (Plasmodium falciparum [16])
Fc1ccc(-c2nc(N3CCOCC3)sc2-c2ccnc(Nc3ccc(N4CCNCC4)cc3)n2)cc1 | 0.59 mL/min/g | 3.99 | 0.48 mL/min/g | 3300 nM | 1070 nM | 28 ×10⁻⁶ cm/s | 1620 nM | 0.4 mL/min/g | 38 µM (≈ 19.7 µg/mL) | 1120 nM |  |  |  |  |  |  | 
OC(CNc1nccc(-c2sc(C3CCNCC3)nc2-c2ccc(F)cc2)n1)c1ccncc1 (stereo unspecified) | 0.77 mL/min/g | 1.79 | 2.08 mL/min/g | 15100 nM | 10600 nM | 1 ×10⁻⁶ cm/s |  | 5.8 mL/min/g | 225 µM (≈ 107 µg/mL) | 3670 nM | 28200 nM |  |  |  |  |  | 
Cc1cc(Nc2nccc(-c3sc(C4CCNCC4)nc3C3CC3)n2)ccn1 | 1.18 mL/min/g | 1.99 | 0.87 mL/min/g | 8900 nM |  | 18 ×10⁻⁶ cm/s | 270 nM | 0.4 mL/min/g | 342 µM (≈ 134 µg/mL) |  |  | Active |  |  |  |  | 
Cc1cc(Nc2nccc(-c3sc(C4CCNCC4)nc3CN3CCCCC3)n2)ccn1 |  |  |  | 20000 nM |  | 1 ×10⁻⁶ cm/s | 190 nM |  |  |  |  | Active |  |  |  |  | 
Fc1ccc(-c2nc(N3CCCC3)sc2-c2ccnc(Nc3ccc(N4CCNCC4)cc3)n2)cc1 | 0.81 mL/min/g | 4.43 | 1.56 mL/min/g | 3800 nM |  | 27 ×10⁻⁶ cm/s | 770 nM | 0.59 mL/min/g | 54 µM (≈ 27.1 µg/mL) |  |  |  | 2 nM |  |  |  | 
Fc1ccc(-c2nc(C3CCNCC3)sc2-c2ccnc(Nc3nncs3)n2)cc1 | 0.46 mL/min/g | 1.82 | 0.67 mL/min/g | 2800 nM | 380 nM | < 1 ×10⁻⁶ cm/s | 1020 nM | 0.55 mL/min/g | 66 µM (≈ 29 µg/mL) | 140 nM | 2500 nM |  |  |  |  |  | 
CN1CCN(c2ccc(Nc3nccc(-c4sc(C5CCNCC5)nc4-c4ccc(F)cc4)n3)cc2)CC1 | 1.27 mL/min/g | 2.79 | 0.96 mL/min/g | 3800 nM | 300 nM | 11 ×10⁻⁶ cm/s | 700 nM | 0.53 mL/min/g | 41 µM (≈ 21.7 µg/mL) | 260 nM | 13200 nM |  | 0.6 nM |  |  |  | 
Fc1ccc(-c2nc(C3CCNCC3)sc2-c2ccnc(Nc3cccnn3)n2)cc1 | 0.95 mL/min/g | 2.14 | 4.42 mL/min/g | 3200 nM |  | 19 ×10⁻⁶ cm/s | 980 nM | 0.47 mL/min/g | 123 µM (≈ 53.3 µg/mL) |  |  |  |  |  |  |  | 
CN1CCC(c2nc(-c3ccc(F)c(NS(C)(=O)=O)c3)c(-c3ccnc(NCC4CC4)n3)s2)CC1 | 6.22 mL/min/g | 3.2 | 1.32 mL/min/g | 17000 nM |  | 34 ×10⁻⁶ cm/s | 1020 nM | 0.49 mL/min/g | 311 µM (≈ 161 µg/mL) |  | 1340 nM | inactive |  | 3900 nM | > 5000 nM | 1020 nM | 
Fc1ccc(-c2nc(C3CCNCC3)sc2-c2ccnc(Nc3cnccn3)n2)cc1 | 0.49 mL/min/g | 2.32 | 0.72 mL/min/g | 3200 nM |  | 16 ×10⁻⁶ cm/s | 600 nM | 0.4 mL/min/g | 68 µM (≈ 29.5 µg/mL) |  |  |  | 5 nM | 880 nM | 820 nM | 1360 nM | 690 nM
CCc1nc(N)nc(N)c1-c1ccc(Cl)cc1 [PYRIMETHAMINE] |  |  |  |  | > 10000 nM |  | 100 nM |  |  | > 10000 nM |  |  |  |  |  |  | 
C[C@H]1[C@H](OC(=O)CCC(=O)O)O[C@@H]2O[C@@]3(C)CC[C@H]4[C@H](C)CC[C@@H]1[C@@]24OO3 [ARTESUNATE] |  |  |  |  | > 10000 nM |  | 30 nM |  |  | > 10000 nM |  |  |  |  |  |  | 
Nc1nc(-c2ccc(F)cc2)c(-c2ccnc(Nc3ccc(N4CCNCC4)cc3)n2)s1 | 1.98 mL/min/g | 2.42 | 1.47 mL/min/g | 1800 nM | 190 nM |  | 1750 nM | 0.52 mL/min/g | 24.5 µM (≈ 11 µg/mL) | 150 nM | 35500 nM |  |  |  |  |  | 
Cc1cc(Nc2nccc(-c3sc(C4CCNCC4)nc3-c3ccc(F)cc3)n2)on1 |  | 2.61 |  | 2300 nM |  | 12 ×10⁻⁶ cm/s | 2650 nM |  | 66 µM (≈ 28.8 µg/mL) |  |  |  | 3 nM |  |  |  | 
CN1CCC(C(=O)Nc2nc(-c3ccc(F)cc3)c(-c3ccnc(Nc4ccc(N5CCNCC5)cc4)n3)s2)CC1 | 0.46 mL/min/g | 2.2 | 0.48 mL/min/g | 7800 nM | 1310 nM | 1 ×10⁻⁶ cm/s | 1460 nM | 0.4 mL/min/g | 11 µM (≈ 6.3 µg/mL) | 630 nM |  |  |  |  |  |  | 
Cc1nccc(Nc2nccc(-c3sc(C4CCNCC4)nc3-c3ccc(F)cc3)n2)n1 |  | 2.43 |  | 2500 nM |  | 18 ×10⁻⁶ cm/s | 810 nM |  | 47 µM (≈ 21 µg/mL) |  |  |  |  |  |  |  | 
